The record followed here is ChEMBL document CHEMBL4706553, “Discovery of potent small molecule PROTACs targeting mutant EGFR” (Eur J Med Chem, 2020).

Activity calls are given as the source filed them. The rule behind the calls is not given here.

For assay [1], the target named is von Hippel-Lindau disease tumor suppressor/Epidermal growth factor receptor (Homo sapiens, UniProt P00533+P40337). As to the kind of experiment: Protac activity at VHL/EGFR del19 mutant in human HCC827 cells assessed as induction of EGFR degradation measured after 48 hrs by Western blot analysis. The assay is classed as cell-based. The method, boiled down:
(§1)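 HCC827 cells seeded at 0.5–1 × 10⁶ per well, then treated at the stated concentrations for 48 h. EGFR by Western blot; n = 3. DC₅₀ (concentration giving 50% EGFR loss) by nonlinear regression, log(inhibitor) vs response.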

Assay [2] concerns von Hippel-Lindau disease tumor suppressor/Epidermal growth factor receptor (Homo sapiens), P00533+P40337 [L858R,T790M]. As to the kind of experiment: Protac activity at VHL/EGFR L858R/T790M mutant in human H1975 cells assessed as maximal induction of degradation of EGFR incubated for 48 hrs by Western blot analysis relative to control. The class given is cell-based. The note with it: NCI-H1975. A digest of the protocol:
(§2)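 H1975 cells exposed to the stated concentrations for 48 h. EGFR by Western blot; n = 3. DC₅₀ by nonlinear regression, log(inhibitor) vs response.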

Assay [3] deals with NCI-H1975. Description: Induction of cell cycle arrest in human NCI-H1975 cells assessed as accumulation at G1 phase measured at 333 to 1000 nM measured after 48 hrs by propidium iodide staining based flow cytometry analysis. The class given is functional. As to conditions: dose 333-1000 nM. A digest of the protocol: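 Cell cycle: cells were seeded at 0.5–1 × 10⁶ per well for 24 h, then treated 48 h. They were collected and washed twice in PBS, stained with PI/RNase at 37 °C for 15 min, and analysed by flow cytometry. n = 2.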
On the technique in general: In flow cytometry, cells or beads pass a laser one at a time.

Assay [4] concerns von Hippel-Lindau disease tumor suppressor/Epidermal growth factor receptor (Homo sapiens), P00533+P40337 [L858R,T790M]. Description: Protac activity at VHL/EGFR L858R/T790M mutant in human H1975 cells assessed as induction of degradation of EGFR at 0.1 uM pretreated with mTOR inhibitor, rapamycin for 8 hrs followed by incubation with compound for 16 hrs by Western blot analysis. The class given is cell-based. The note with it: NCI-H1975. A digest of the protocol:
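H1975 cells given rapamycin at the stated concentrations for 8 h, then compound for 16 h. EGFR by Western blot; n = 3.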
(Immunoblotting shows a protein as a band on a membrane.)

Assay [5] deals with von Hippel-Lindau disease tumor suppressor/Epidermal growth factor receptor (Homo sapiens), P00533+P40337 [UNDEFINED MUTATION]. Description: Protac activity at VHL/EGFR del19 mutant in human HCC827 cells assessed as induction of EGFR degradation at 33 nM incubated for 24 hrs measured following drug wash-out for 24 hrs by Western blot analysis. The class given is cell-based. A digest of the protocol:
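HCC827 cells (RPMI-1640, 10% heat-inactivated FBS, 1% sodium pyruvate, 1% glutamine, 37 °C, 5% CO₂) treated at 33 nM for 24 h. Medium then replaced with compound-free medium, and protein harvested at the stated times. EGFR read by Western blot; n = 2.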

Assay [6] shares this test system. As to the kind of experiment: Protac activity at VHL/EGFR del19 mutant in human HCC827 cells assessed as induction of EGFR degradation at 0.1 to 0.3 nM precultured in medium without FBS followed by incubation with compound for 16 hrs by Western blot analysis. As to conditions: dose 0.1-0.3 nM. The class given is cell-based. A digest of the protocol: (§3)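 HCC827 or H1975 cells precultured 8 h in medium with or without FBS, then treated at the stated concentrations for 16 h. EGFR protein by Western blot; n = 3.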

The target in assay [7] is von Hippel-Lindau disease tumor suppressor/Epidermal growth factor receptor (Homo sapiens, UniProt P00533+P40337, T790M/L858R). As to the kind of experiment: Protac activity at VHL/EGFR L858R/T790M mutant in human H1975 cells assessed as induction of degradation of EGFR incubated for 48 hrs by Western blot analysis. As to conditions: nci-h1975. The class given is cell-based. A digest of the protocol:
as §2

The subject of assay [8] is HCC827. Description: Effect on Akt protein expression in human HCC827 cells at 0.003 to 0.33 uM incubated for 48 hrs by Western blot analysis. The assay is classed as functional, cell-based. As to conditions: dose 0.003-0.33 µM.
Assay [9] concerns NCI-H1975. Description: Effect on Akt protein expression in human H1975 cells at 0.1 to 1 uM incubated for 48 hrs by Western blot analysis. The class given is functional, cell-based. The note with it: dose 0.1-1 µM.
The subject of assay [10] is von Hippel-Lindau disease tumor suppressor/Epidermal growth factor receptor (Homo sapiens), P00533+P40337 [L858R,T790M]. As to the kind of experiment: Protac activity at VHL/EGFR L858R/T790M mutant in human H1975 cells assessed as induction of degradation of EGFR at 333 nM incubated for 48 hrs measured after compound wash-out for 48 hrs by Western blot analysis. The note with it: NCI-H1975. The assay is classed as cell-based. The method, boiled down:
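H1975 cells (RPMI-1640, 10% heat-inactivated FBS) exposed to 333 nM for 48 h. Medium then replaced with compound-free medium, and lysates collected at the stated times. EGFR read by Western blot; n = 2.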

For assay [11], the system named is NCI-H1975. As to the kind of experiment: Antiproliferative activity against human H1975 cells expressing EGFR L858R/T790M mutant assessed as cell growth inhibition measured after 72 hrs by MTT assay. The class given is functional, cell-based. The note with it: NCI-H1975, 72 h. A digest of the protocol: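 MTT assay on H1975 cells grown in RPMI-1640 with 10% heat-inactivated FBS and 1% penicillin-streptomycin at 37 °C and 5% CO₂. Cells were seeded at 3000–8000 per well and left 24 h, then exposed to a concentration series for 72 h. MTT (5 mg/mL stock in PBS) was added for 4 h, supernatant removed and formazan dissolved in DMSO. IC50 was fitted by nonlinear regression (log inhibitor vs response).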

For assay [12], the system named is von Hippel-Lindau disease tumor suppressor/Epidermal growth factor receptor (Homo sapiens), P00533+P40337 [UNDEFINED MUTATION]. As to the kind of experiment: Protac activity at VHL/EGFR del19 mutant in human HCC827 cells assessed as maximal induction of EGFR degradation at 33 nM measured after 48 hrs by Western blot analysis. The class given is cell-based. The method, boiled down:
as §1

Assay [13] has the same test system. Description: Protac activity at VHL/EGFR del19 mutant in human HCC827 cells assessed as induction of EGFR degradation at 333 nM measured after 24 hrs by Western blot analysis. The class given is cell-based. The method, boiled down:
(§4)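 HCC827 cells seeded at 0.5–1 × 10⁶ per well, grown 24 h, then treated at the stated concentrations for 24 h. EGFR^del19 level by Western blot with anti-EGFR antibody and β-actin loading control.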

Assay [14] shares this test system. Description: Protac activity at VHL/EGFR del19 mutant in human HCC827 cells assessed as induction of EGFR degradation at 0.033 uM pretreated with VHL ligand, VHL-L for 2 hrs followed by incubation with compound for 24 hrs by Western blot analysis. The assay is classed as cell-based.
In assay [15] the test system is von Hippel-Lindau disease tumor suppressor/Epidermal growth factor receptor (Homo sapiens), P00533+P40337 [L858R,T790M]. Description: Protac activity at VHL/EGFR L858R/T790M mutant in human H1975 cells assessed as induction of degradation of EGFR by measuring reduction in EGFR phosphorylation at 100 nM incubated for 48 hrs by Western blot analysis. The assay is classed as cell-based. The note with it: NCI-H1975. A digest of the protocol:
(§5)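 HCC827 or H1975 cells treated at the stated concentrations for 48 h. Lysates probed by Western blot for EGFR, P-EGFR, Akt and P-Akt (each 1:1000); n = 2.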

Assay [16] shares this test system. Description: Protac activity at VHL/EGFR L858R/T790M mutant in human H1975 cells assessed as induction of degradation of EGFR at 100 to 333 nM precultured in medium without FBS followed by incubation with compound for 16 hrs by Western blot analysis. The class given is cell-based. As to conditions: NCI-H1975, dose 100-333 nM. The method, boiled down: as §3
In assay [17] the test system is von Hippel-Lindau disease tumor suppressor/Epidermal growth factor receptor (Homo sapiens), P00533+P40337 [UNDEFINED MUTATION]. As to the kind of experiment: Protac activity at VHL/EGFR del19 mutant in human HCC827 cells assessed as induction of EGFR degradation by measuring reduction in Akt phosphorylation at 3 nM incubated for 48 hrs by Western blot analysis. The assay is classed as cell-based. A digest of the protocol:
as §5

For assay [18] the test system is unchanged. As to the kind of experiment: Protac activity at VHL/EGFR del19 mutant in human HCC827 cells assessed as induction of EGFR degradation at 1 to 33 nM incubated for 24 hrs by Western blot analysis. The note with it: dose 1-33 nM. The class given is cell-based. The method, boiled down:
as §4

What is called DC50 is the concentration giving 50% degradation. A word on the IC50: it is the concentration needed to halve the response being measured. With `Cc1ncsc1-c1ccc(CNC(=O)[C@@H]2C[C@@H](O)CN2C(=O)[C@@H](NC(=O)CCCCCCN2CCN(c3ccc(Nc4ncc5nc(Nc6ccccc6)n(C6CCCC6)c5n4)cc3)CC2)C(C)(C)C)cc1`, the DC50 in [1] is 0.51 nM; in [7], 126 nM. Besides, the results for the Emax in assay [2] and in [12] were 90.3% and 80.4%, respectively. The outcome in assay [3], in [4], in [5], in [6], in assay [10] and in assay [14] was Active. Further, the outcome in assay [15], in assay [16], in assay [17] and in assay [18] was Active. For the same compound, the outcome in assay [8], in assay [9] and in [13] was inactive. For the same compound, the IC50 in assay [11] amounted to 203 nM.
